Assay outcomes from PubChem.
IDH1 R132H inh = IDH1 R132H (human) inhibition. IDH1 R132H reductase, diaphorase/resazurin fluorescence, 60 min. inhibition, % at 10 µM. 70,000 compounds, 0.18% hits; in the data active means inhibition above about 34%;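 further: 0% = DMSO and 100% = no enzyme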
T cruzi growth-1 = inhibitors of T. cruzi proliferation. T. cruzi beta-gal in NIH3T3, GalScreen luminescence, 90 h. inhibition, % at 8.34 µM. 77,000 compounds, 5.9% hits. AID 624255;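 active means mean inhibition above about 93%, with at least 55% of replicates each passing it, limit read from the data, passing the limit was not always enough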
KDM4C inh = blocks human GASC-1 (KDM4C) demethylase activity; GST-KDM4C 2-372, H3K9me3 peptide, LANCE TR-FRET; Q9H3R0; inhibition, % at 12.5 µM; 96,000 compounds, 0.15% hits;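 active means mean replicate inhibition above about 25%, with at least 55% of replicates also reaching it, limit read from the data, passing the limit was not always enough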
Target sequence (Q9H3R0 2-372 limits assumed): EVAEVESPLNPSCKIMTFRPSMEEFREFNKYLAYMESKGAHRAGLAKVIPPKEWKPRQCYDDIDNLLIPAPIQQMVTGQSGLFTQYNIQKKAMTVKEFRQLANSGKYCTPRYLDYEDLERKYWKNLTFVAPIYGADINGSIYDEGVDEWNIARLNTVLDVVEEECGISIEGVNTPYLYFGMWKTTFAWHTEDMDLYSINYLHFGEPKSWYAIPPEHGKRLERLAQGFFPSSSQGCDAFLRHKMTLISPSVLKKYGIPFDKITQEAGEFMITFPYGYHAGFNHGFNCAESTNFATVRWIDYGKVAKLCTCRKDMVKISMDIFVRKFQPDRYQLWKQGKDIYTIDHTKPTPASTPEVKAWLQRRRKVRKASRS
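Test system – GST-tagged GASC-1 (JMJD2C) catalytic fragment, aa 2-372 · Medium – HEPES buffer, pH 7.5, plus ascorbate · Reagent – H3K9me3 peptide with Fe(II)/2OG · Compound – one test concentration per compound · Timing – 30 min reaction, 60 min detection, RT · Technique – TR-FRET with Eu antibody and ULight streptavidin, EDTA stop · Read-out basis – inhibition from TR-FRET ratio decrease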
T cruzi growth-2 = Trypanosoma cruzi proliferation inhibition; shares compounds with T cruzi growth-1; T. cruzi beta-gal in NIH3T3, GalScreen luminescence, 90 h; inhibition, % at 8.35 µM; 5,600 compounds, 72% hits;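 active means mean replicate inhibition above about 95% and at least 55% of replicates individually reaching it, limit read from the data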
T cruzi growth-3 = inhibitors of T. cruzi proliferation | T. cruzi beta-gal in NIH3T3, GalScreen luminescence, 90 h | 5,600 compounds, 21% hits | inhibition, % at 2.09 µM | AID 651740 | shares compounds with T cruzi growth-1;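 active means mean inhibition above about 95%, with at least 55% of replicates also reaching it, limit read from the data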;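 further: plate controls were neutral control median for no effect and positive control median for full effect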
3T3 cytotox = kills mouse NIH/3T3 fibroblasts. shares compounds with T cruzi growth-1. NIH/3T3 viability, CellTiter-Glo ATP luminescence, 90 h. cytotoxicity (signal decrease), % at 8.35 µM. 5,600 compounds, 14% hits. AID 651742;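 active means mean signal decrease across replicates above about 35% based on untreated-well scatter, with enough replicates individually passing, limit read from the data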;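 further: 0% = median of neutral control wells and 100% = median of positive control wells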
NIH3T3 tox 2 = kills mouse NIH/3T3 fibroblasts; shares compounds with T cruzi growth-1; NIH/3T3 viability, CellTiter-Glo ATP luminescence, 90 h; inhibition, % at 24.9 µM; 5,600 compounds, 56% hits;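 active means mean loss of cell viability signal at or above a set limit, and enough replicates individually reaching it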;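 further: 0% = median of neutral control wells and 100% = median of positive control wells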
Numbers without * were called inactive; ? = inconclusive; . = no result given; ! = not confirmed by another sample. This is one part of a sample in which hits are shown more often than they occur.

SMILES	IDH1 R132H inh	T cruzi growth-1	KDM4C inh	T cruzi growth-2	T cruzi growth-3	3T3 cytotox	NIH3T3 tox 2
Cc1noc(C)c1NC(=O)Nc1ccc2c(c1)C(=O)N([C@H](C)CO)C[C@H](C)[C@H](CN(C)C(=O)NC(C)C)OCCCC[C@@H](C)O2	4.4	-65.6	13.5	.	.	.	.
CNC[C@H]1Oc2cc(C#Cc3ccccc3)ccc2S(=O)(=O)N([C@H](C)CO)C[C@@H]1C	0.8	.	-2.3	.	.	.	.
CCNC(=O)[C@H]1[C@H](CO)[C@H]2Cn3c(ccc(C4=CCCCC4)c3=O)[C@@H]1N2Cc1cocn1	.	?	5.7	1.2	-15.5	-14.1	-17.3
CC1CCc2c(sc(NC(=O)c3nc4ncccn4n3)c2C(N)=O)C1 (centres undefined)	0.3	.	.	.	.	.	.
COc1ccc(S(=O)(=O)N(C)C[C@@H]2Oc3ncc(C#Cc4ccc(OC)c(OC)c4)cc3C(=O)N([C@H](C)CO)C[C@@H]2C)cc1	1.9	110.6	-8.6	.	.	.	.
CCOC(=O)Nc1ccc2c(c1)N(C(=O)CCN1CCOCC1)c1ccccc1CC2	0.0	.	.	.	.	.	.
CCC(=O)N1[C@H](CO)[C@@H](c2ccc(-c3cccnc3)cc2)[C@@H]1CN(C)C(C)=O	.	-5.1	-0.8	.	.	.	.
CC(C)CC#Cc1ccc2c(c1)O[C@H](CN(C)Cc1ccc3c(c1)OCO3)[C@H](C)CN([C@@H](C)CO)S2(=O)=O	-0.7	96.0*	.	?	107.1*	-6.8	105.7*
CC=Cc1ccc2n(c1=O)C[C@H]1[C@H](CO)[C@@H](C(=O)NCC)N(Cc3ccccc3Cl)[C@@H]21 (mixture of isomers)	.	-96.3	2.3	.	.	.	.
CCCN1C[C@H](C)[C@H](OC)CN(C)C(=O)c2ccc(NC(=O)c3cccc(F)c3)cc2OC[C@H]1C	0.2	51.1	1.8	.	.	.	.
CC(=O)N1CCCCN2[C@H](CO)[C@@H](c3ccc(-c4ccc(C)cc4)cc3)[C@@H]2C1	.	102.0*	0.7	74.3	18.2	40.8*	27.8*
COCCN(C[C@H]1[C@@H](c2ccccc2)[C@H](CO)N1C(C)=O)C(=O)c1ccncc1	.	?	1.6	61.1	-16.5	-11.2	-4.4
OC[C@H]1[C@@H](c2ccc(C3=CCCC3)cc2)[C@@H]2CN(CCC(F)(F)F)CCCCN12	.	33.6	.	.	.	.	.
COc1ccc(N(CC(=O)Nc2ccccc2-c2ccccc2)S(C)(=O)=O)cc1	-0.2	.	.	.	.	.	.
O=[N+]([O-])c1ncn(Cc2ccccn2)n1	0.0	.	.	.	.	.	.
N#C[C@@H]1[C@@H](c2ccc(C#CC3CCCC3)cc2)[C@H](CO)N1S(=O)(=O)c1ccccc1	.	97.4*	-0.4	95.2*	106.9*	20.6	104.5*
C[C@@H]1CN([C@H](C)CO)S(=O)(=O)c2ccc(C#CC3CC3)cc2O[C@@H]1CN(C)Cc1ccccc1F	-0.6	74.6	0.1	.	.	.	.
O=C(C[C@@H]1CC[C@@H]2[C@H](COC[C@H](O)CN2S(=O)(=O)c2ccc(Oc3ccccc3)cc2)O1)Nc1ccccc1	.	.	0.3	.	.	.	.
C[C@@H](NC(=O)[C@H]1[C@H](CO)[C@H]2Cn3c(cccc3=O)[C@@H]1N2Cc1ccccc1)c1ccccc1	.	100.9*	-1.0	69.4	-26.9	-5.3	-1.2
C[C@H](CO)N1C[C@H](C)[C@@H](CN(C)C(=O)c2ccccc2F)Oc2ncc(C#Cc3cccc(F)c3)cc2C1=O	0.6	98.9*	-1.5	103.4*	36.2	-10.8	-10.4
CCCC#Cc1ccc2c(c1)O[C@@H](CN(C)C(=O)C1CCC1)[C@@H](C)CN([C@H](C)CO)S2(=O)=O	.	104.4*	-1.9	109.6*	57.3	1.8	34.2*
C[C@@H]1CN([C@H](C)CO)C(=O)c2cc(N(C)C)ccc2O[C@H]1CN(C)Cc1ccc(C(=O)Nc2ccccc2N)cc1	.	94.6	2.2	.	.	.	.
O=C(C[C@H]1CC[C@H](NC(=O)Cc2cccnc2)[C@@H](CO)O1)Nc1ccccc1	.	.	-0.8	.	.	.	.
Cn1c2c(c(=O)n(C)c1=O)CN(CC1CC1)CN2	-1.5	.	.	.	.	.	.
OC[C@H]1[C@H](c2ccc(-c3cccc(F)c3)cc2)[C@H]2CN(CCC(F)(F)F)CCCCN21	.	87.9	0.3	.	.	.	.
SMILES	IDH1 R132H inh	T cruzi growth-1	KDM4C inh	T cruzi growth-2	T cruzi growth-3	3T3 cytotox	NIH3T3 tox 2
O=C(Nc1ccccc1F)N1C[C@@H]2[C@H](c3ccccc31)[C@H](CO)N2C(=O)C1CCOCC1	.	107.1*	1.0	-59.9	-15.9	-6.7	-15.2
C[C@H]1CN([C@@H](C)CO)C(=O)Cc2cc(NC(=O)NC3CCCCC3)ccc2O[C@@H]1CN(C)S(=O)(=O)c1cccs1	-0.6	.	.	.	.	.	.
Cn1c(SCC(=O)Nc2cc(C(F)(F)F)ccc2Cl)nnc1-c1cnccn1	-0.3	.	.	.	.	.	.
O=C(C[C@@H]1CC[C@H]2[C@@H](COC[C@@H](O)CN2Cc2ccccc2F)O1)N[C@H]1CCN(Cc2ccccc2)C1	.	31.9	-1.4	.	.	.	.
OC[C@H]1[C@H](c2ccc(-c3cccnc3)cc2)[C@@H]2CN(Cc3ccccn3)CCCCN12	.	?	0.6	106.0*	68.1	-8.8	-2.6
N#C[C@H]1[C@H](c2ccc(C#Cc3ccc(F)cc3)cc2)[C@H](CO)N1C(=O)C1CCC1	.	99.2*	-2.1	111.6*	72.4	11.5	83.0*
N#Cc1c(C(F)(F)F)cc(-c2ccccc2)nc1SCCC(=O)Nc1ccccc1	0.2	.	.	.	.	.	.
CCCNC(=O)Nc1ccc2c(c1)C(=O)N(C)C[C@@H](OC)[C@@H](C)CN(S(C)(=O)=O)[C@H](C)CO2	.	.	-0.6	.	.	.	.
Cc1ccc(S(=O)(=O)N[C@@H]2C=C[C@H](CC(=O)N3CCC(Cc4ccccc4)CC3)O[C@H]2CO)cc1	-0.3	49.8	-1.5	.	.	.	.
C[C@@H]1CCCCO[C@H](CN(C)Cc2ccc(C(F)(F)F)cc2)[C@H](C)CN([C@H](C)CO)C(=O)c2cc(NC(=O)Nc3ccccc3)ccc2O1	0.7	?	-1.2	95.7*	120.1*	-12.5	-6.6
Cc1cccc(-c2ccc([C@H]3[C@H]4CN(C(=O)c5ccc6c(c5)OCO6)CCCCN4[C@H]3CO)cc2)c1	.	116.0*	0.1	105.0*	56.6	30.8	106.1*
O=C(Nc1ccc(F)cc1)N1CCCCN2[C@@H](CO)[C@H](c3ccc(C#CC4CC4)cc3)[C@@H]2C1	.	53.1	1.3	.	.	.	.
